In data set [1] the test system is HT-22. Put plainly: Neuroprotective activity against glutamate-induced neuronal cell death in mouse HT22 cells at 25 to 50 uM after 24 hrs by LDH-release assay relative to control. It counts as functional. The method in brief: (§1)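 HT22 cells exposed to 10 mM glutamate together with compound at 25 or 50 µM for 24 h. Cell death read as LDH released into the culture medium (cytotoxicity detection kit). Control is LDH release from cells incubated without glutamate, set at 100%.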

For data set [2], the system named is HT-22. Briefly: Cytotoxicity against mouse HT22 cells up to 100 uM after 24 hrs by LDH-release assay. Conditions: ht-22, 24 h. It counts as cell-based. The method in brief:
(§2)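 HT22 cells exposed to compound alone, without glutamate (cytotoxicity tested up to 100 µM). Cell injury is read as lactate dehydrogenase released into the culture medium, measured with a cytotoxicity detection kit. LDH from control cultures is set at 100%.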

The subject of data set [3] is HT-22. Briefly: Neuroprotective activity against glutamate-induced neuronal cell death in mouse HT22 cells at 1 to 25 uM after 24 hrs by LDH-release assay relative to control. It counts as functional, cell-based. The method in brief: (§3)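 HT22 cells co-incubated 24 h with 10 mM glutamate plus compound at 0, 1.0, 2.5, 5.0, 10 or 25 µM. Cell death is read as LDH released into the medium. Control-culture LDH is set at 100%. IC50 values were estimated from this low-dose series; for some compounds, approximate IC50s were corrected by subtracting suppression of basal, glutamate-independent death.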

The subject of data set [4] is HT-22. Briefly: Neuroprotective activity against glutamate-induced neuronal cell death in mouse HT22 cells after 24 hrs by LDH-release assay. Type of data set: functional, cell-based. Conditions: HT-22, 24 h. In short, it runs like this:
as §3

In data set [5] the test system is HT-22. Briefly: Neuroprotective activity against glutamate-induced neuronal cell death in mouse HT22 cells at 2.5 to 10 uM after 24 hrs by LDH-release assay relative to control. Type of data set: functional, cell-based. The method in brief:
as §3

Data set [6] has as its system HT-22. Briefly: Cytotoxicity against mouse HT22 cells after 24 hrs in absence of glutamate by LDH-release assay relative to control. Conditions: ht-22, 24 h. Type of data set: ADME, cell-based. In short, it runs like this:
as §2

Data set [7] has as its system HT-22. Briefly: Neuroprotective activity against glutamate-induced neuronal cell death in mouse HT22 cells at 2.5 to 5 uM after 24 hrs by LDH-release assay relative to control. It counts as functional, cell-based. The method in brief:
as §3

Data set [8] has as its system HT-22. Briefly: Neuroprotective activity against glutamate-induced neuronal cell death in mouse HT22 cells at 25 uM after 24 hrs by LDH-release assay relative to control. Type of data set: functional. The method in brief: as §1
Data set [9] has as its system HT-22. Put plainly: Neuroprotective activity against glutamate-induced neuronal cell death in mouse HT22 cells at 50 uM after 24 hrs by LDH-release assay relative to control. It counts as functional, cell-based. In short, it runs like this: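 HT22 cells treated 24 h with 10 mM glutamate and compound at 0, 25 or 50 µM. Cell death is read as lactate dehydrogenase released into the culture medium, measured with a cytotoxicity detection kit. LDH of control cultures is set at 100%.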

Data set [10] relates to HT-22. Briefly: Neuroprotective activity against glutamate-induced neuronal cell death in mouse HT22 cells at 1 to 10 uM after 24 hrs by LDH-release assay relative to control. It counts as functional, cell-based. The method in brief:
as §3

Our source for the Activity and IC50 values is ChEMBL document CHEMBL4043176, “Synthesis of 3-[4-(dimethylamino)phenyl]alkyl-2-oxindole derivatives and their effects on neuronal cell death” (Bioorg Med Chem Lett, 2017).

Calls of active or inactive are those of the source. No cut-off for these calls is given here.

On to `CN(C)CCCCCCCC1(C)C(=O)Nc2ccccc21` (centres undefined), for which the outcome in [1] was inactive. The Activity entry in data set [2] is “Non-Toxic”.
Turning to `CN(C)c1ccc(CCCC2C(=O)Nc3ccc(C(F)(F)F)cc32)cc1` (centres undefined), the Activity result in data set [2] is “Non-Toxic”.
As to `COc1ccc2c(c1)C1(CCN(c3ccccc3)CC1)C(=O)N2`, the result in data set [1] was inactive. The Activity result in data set [2] was “Non-Toxic”.
With `COc1ccc2c(c1)C(C)(CCCc1ccc(N(C)C)cc1)C(=O)N2CC(=O)N(C)C` (centres undefined), the Activity entry in data set [2] is listed as “Non-Toxic”.
Same read-out and setting: next, `COCCOc1ccc2c(c1)C(C)(CCCc1ccc(N(C)C)cc1)C(=O)N2` (centres undefined): “Non-Toxic”.
Same read-out and setting: the same measure for `COc1ccc(N2C(=O)C(C)(CCCc3ccc(N(C)C)cc3)c3ccccc32)cc1` (centres undefined): “Non-Toxic”.
In general, IC50 refers to the midpoint of a concentration-inhibition curve. A low value points to greater potency in that assay. Take `CN(C)c1ccc(CC2C(=O)Nc3ccccc32)cc1` (racemic): the outcome in data set [1] and in [3] was Active. In addition, the Activity entry in data set [2] is listed as “Non-Toxic”. This compound came in with an IC50 in [4] of 7.1 µM.
In the case of `CN(C)c1ccc(CCCC2C(=O)Nc3ccccc32)cc1` (racemic), the outcome in data set [1] and in [5] was Active. For the same compound, in data set [2], the Activity entry is on record as “Non-Toxic”. Half-maximal inhibition in [4] (IC50) required 5.5 µM.
In the case of `CN(Cc1ccccc1)c1ccc(CCCC2(C)C(=O)Nc3ccccc32)cc1` (racemic), the result in [1] was Active. Besides, the Activity entry in [2] is listed as “Non-Toxic”.
Consider `CN(C)c1ccc(CCCCC2C(=O)Nc3ccccc32)cc1` (racemic), for which the result in data set [1] was Active. Besides, the Activity result in data set [2] was “Non-Toxic”.
For `COc1ccc2c(c1)C(C)(CCCc1ccc(N(C)C)cc1)C(=O)N2` (racemic) [listing 1 of 2 here], in [2], the Activity result is recorded as “Non-Toxic”.
Take `COc1ccc2c(c1)C(C)(CCOc1ccc(N(C)C)cc1)C(=O)N2` (racemic): in data set [1], the outcome was Active. In data set [2], the Activity result was “Non-Toxic”.
For the compound `COc1ccc2c(c1)C(C)(CCCc1ccc(N(C)C)cc1)C(=O)N2CC(=O)O` (racemic), the outcome in [1] was inactive. Also, the Activity entry in [2] is given as “Non-Toxic”.
Regarding `CN(C)c1ccc(CCCC2(C)C(=O)Nc3ccc(O)cc32)cc1` (racemic), the Activity in data set [1] is reported as greater than 100%; in data set [2], “Non-Toxic”; in data set [6], “Non-Toxic”. The same compound showed an IC50 in data set [4] of 1.9 µM. Moreover, in [7], the result was Active.
For `CN(CCCCCC1C(=O)Nc2ccccc21)c1ccccc1` (racemic), the outcome in [1] was Active. In addition, the Activity entry in data set [2] is given as “Non-Toxic”.
Regarding `CCN(CC)c1ccc(CCCC2C(=O)Nc3ccccc32)cc1` (racemic), the Activity in data set [1] is greater than 100%; in data set [2] it was “Non-Toxic”; in data set [6], “Non-Toxic”.
With `CN(C)c1ccc(CCCC2(C)C(=O)Nc3ccccc32)cc1` (racemic), the Activity in data set [1] is recorded as greater than 100%; in [2], “Non-Toxic”; in [6] it was “Non-Toxic”.
As for `CN(C)c1ccc(CCC2C(=O)Nc3ccccc32)cc1` (racemic), the Activity result in data set [2] is recorded as “Non-Toxic”. In [8], the outcome was inactive. Also, the outcome in data set [9] was Active.
On to `CN(C)c1ccc(C(C)(C)CC2C(=O)Nc3ccccc32)cc1` (racemic), for which the Activity entry in [2] is “Non-Toxic”.
Take `CN(C)c1ccc(CCCC2C(=O)N(C)c3ccccc32)cc1` (racemic): the Activity in data set [1] is given as greater than 100%; in [2] it was “Non-Toxic”; in [6], “Non-Toxic”.
`CN(C)c1ccc(C(=O)NCCC2C(=O)Nc3ccccc32)cc1` (racemic): in data set [1], the outcome was inactive. In addition, in data set [2], the Activity entry is reported as “Non-Toxic”.
On to `CN(C)c1cccc(CCCC2C(=O)Nc3ccccc32)c1` (racemic), for which the Activity in [1] is recorded as greater than 100%; in data set [2], “Non-Toxic”; in [6], “Non-Toxic”.
For `CN(C)c1ccc(CCCC2(C)C(=O)Nc3ccc(F)cc32)cc1` (racemic), the Activity in [1] is greater than 100%; in [2] it was “Non-Toxic”; in data set [6] it was “Non-Toxic”. Also, in data set [10], the outcome was Active. This compound also returned an IC50 in data set [4] of 1.2 µM.
As to `COc1ccc2c(c1)C(C)(CCCc1ccc(N(C)C)cc1)C(=O)N2` (racemic) [listing 2 of 2 here], the result in data set [1] was Active.
On the same count and under the same terms, the same measure for `COc1ccc2c(c1)C(C)(CCCc1ccc(N(C)C)cc1)C(=O)N2` (stereo in doubt; 8a): “Active”.
On the same count and under the same terms, next, `COc1ccc2c(c1)C(C)(CCCc1ccc(N(C)C)cc1)C(=O)N2` (stereo in doubt; 8b): “Active”.
As to `O=C1O[C@H]([C@@H](O)CO)C(O)=C1O` [ASCORBIC ACID], in data set [8], the Activity is listed as 50%.
